Calls of active or inactive are those of the source. The calls are words filed in the database; no cut-off is given here.
What was measured:
Klebsiella pneumoniae = assay: Antibacterial activity against Klebsiella pneumoniae ATCC 8308 by agar diffusion assay; assay type: functional
In short: (§1)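 Test bacteria at 10^6 CFU/ml were suspended in melted nutrient agar and poured into Petri dishes. 9 mm wells were cut and each filled with 50 µl of a 0.2 mM compound solution. Inhibition zones were read after 18 h at 37 °C. Growth of colonies inside the zone was flagged.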

Salmonella enterica = assay: Antibacterial activity against Salmonella enterica ATCC 13311 by agar diffusion assay; assay type: functional; in short: as §1
Escherichia coli [1] = assay: Antibacterial activity against Escherichia coli X580 by agar diffusion assay; assay type: functional; in short: as §1
Escherichia coli [2] = assay: Antibacterial activity against Escherichia coli ATCC 33475 by agar diffusion assay; assay type: functional; in short: as §1
Staphylococcus aureus [3] = assay: Antibacterial activity against wild type Staphylococcus aureus SG 511 by agar diffusion assay; assay type: functional; in short: as §1
Mycobacterium = assay: Antibacterial activity against wild type Mycobacterium vaccae IMET10670 by agar diffusion assay; assay type: functional, Mycolicibacterium vaccae; in short: as §1
Escherichia coli [4] = assay: Antibacterial activity against TEM1 beta-lactamase Escherichia coli IV-3-2 by agar diffusion assay; assay type: functional; in short: as §1
Escherichia coli [5] = assay: Antibacterial activity against wild type Escherichia coli DC0 by agar diffusion assay; assay type: functional; in short: as §1
Staphylococcus aureus [6] = assay: Antibacterial activity against MRSA Staphylococcus aureus 134/93 by agar diffusion assay; assay type: functional; in short: as §1
Enterococcus faecalis = assay: Antibacterial activity against VRE Enterococcus faecalis 1528 by agar diffusion assay; assay type: functional; in short: as §1
Enterobacter cloacae = assay: Antibacterial activity against ampC beta-lactamase Enterobacter cloacae P99 by agar diffusion assay; assay type: functional
Pseudomonas aeruginosa = assay: Antibacterial activity against PSE1 beta-lactamase Pseudomonas aeruginosa IV-3-13 by agar diffusion assay; assay type: functional; in short: as §1
[7] = test system: Beta-lactamase (Bacillus cereus); assay: Inhibition of Bacillus cereus penicillinase
Candida albicans = assay: Antifungal activity against Candida albicans BMSY 212 by agar diffusion assay; assay type: functional
In short: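 Agar-well diffusion: Candida albicans at 10^6 CFU/ml was seeded in melted nutrient agar and poured into plates. Compound was loaded as 50 µl of a 0.2 mM solution into 9 mm holes. Plates were incubated at 30 °C and the inhibition zones recorded.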

SMILES	inhibition zone (IZ) (Klebsiella pneumoniae) [mm]	inhibition zone (IZ) (Salmonella enterica) [mm]	inhibition zone (IZ) (Escherichia coli [1]) [mm]	inhibition zone (IZ) (Escherichia coli [2]) [mm]	inhibition zone (IZ) (Staphylococcus aureus [3]) [mm]	inhibition zone (IZ) (Mycobacterium) [mm]	inhibition zone (IZ) (Escherichia coli [4]) [mm]	inhibition zone (IZ) (Escherichia coli [5]) [mm]	inhibition zone (IZ) (Staphylococcus aureus [6]) [mm]	inhibition zone (IZ) (Enterococcus faecalis) [mm]	inhibition zone (IZ) (Enterobacter cloacae) [mm]	inhibition zone (IZ) (Pseudomonas aeruginosa) [mm]	inhibition [7]	inhibition zone (IZ) (Candida albicans) [mm]
C[C@@H](NC(=O)Cc1ccccc1)C(=O)N1O[C@H](C(=O)O)C[C@@H]1C(=O)O	0	0	25	0										
CO/N=C(\C(=O)N[C@@H]1C(=O)N2C(C(=O)O)=C(COC(C)=O)CS[C@H]12)c1csc(N)n1 [CEFOTAXIME]					26	0	28	21	0	22	0			
O=C(O)c1cn(C2CC2)c2cc(N3CCNCC3)c(F)cc2c1=O [CIPROFLOXACIN]					29	38	27		0	24		35		
C[C@H](NC(=O)Cc1ccccc1)C(=O)N1O[C@H](C(=O)O)C[C@@H]1C(=O)O	0	0	20	0									inactive	
N[C@@H](C(=O)N[C@@H]1C(=O)N2C(C(=O)O)=C(Cl)CC[C@H]12)c1ccccc1 [LORACARBEF ANHYDROUS]					28	0	23	24	0	0	0	0		
O=C(Cc1ccccc1)NCC(=O)N1O[C@H](C(=O)O)C[C@@H]1C(=O)O	0	0	26	0	0	0	0	0	0	0	0	0		0
CC1(C)S[C@@H]2[C@H](NC(=O)Cc3ccccc3)C(=O)N2[C@H]1C(=O)O [PENICILLIN G]	12	37	54	23										

Reference: ChEMBL document CHEMBL1146029, “The synthesis and in vitro testing of structurally novel antibiotics derived from acylnitroso Diels-Alder adducts” (2006)
